Converted amounts (≈) assume the structure as drawn. The source made the active and inactive calls. The rule behind the calls is not given here.
Legend:
[1] = target: T1, Tyrosine-protein phosphatase non-receptor type 1 (Homo sapiens) (UniProt P18031); test: Inhibition of PTP1B at 100 uM
T1 sequence (whole entry): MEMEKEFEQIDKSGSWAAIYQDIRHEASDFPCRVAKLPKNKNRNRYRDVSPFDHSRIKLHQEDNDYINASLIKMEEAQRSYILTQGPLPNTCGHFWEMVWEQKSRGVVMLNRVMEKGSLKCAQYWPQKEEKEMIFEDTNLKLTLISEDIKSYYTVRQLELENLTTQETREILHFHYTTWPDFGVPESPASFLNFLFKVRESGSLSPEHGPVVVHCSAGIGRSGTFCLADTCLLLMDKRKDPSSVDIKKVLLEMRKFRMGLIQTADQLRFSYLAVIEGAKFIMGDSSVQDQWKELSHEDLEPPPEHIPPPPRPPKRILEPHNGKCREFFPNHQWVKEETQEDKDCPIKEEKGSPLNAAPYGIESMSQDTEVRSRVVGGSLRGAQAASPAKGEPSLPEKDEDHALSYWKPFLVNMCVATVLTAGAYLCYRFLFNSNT
How it was run: (§1)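 The PTP-1B assay used 10 mM pNPP in 50 mM HEPES (pH 7.0) with 1 mM DTT and 2 mM EDTA, 1.0 mL, 37 °C for 30 min. It was stopped with 0.1 N NaOH and read at 410 nm. p-Nitrophenolate was calculated with ε 1.78 × 10⁴ M⁻¹ cm⁻¹. Sodium vanadate was the reference.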

[2] = target: T2, Glucose-6-phosphatase catalytic subunit 1 (Homo sapiens) (UniProt P35575); test: Inhibition of glucose-6-phosphatase at 100 uM
T2 sequence (whole entry): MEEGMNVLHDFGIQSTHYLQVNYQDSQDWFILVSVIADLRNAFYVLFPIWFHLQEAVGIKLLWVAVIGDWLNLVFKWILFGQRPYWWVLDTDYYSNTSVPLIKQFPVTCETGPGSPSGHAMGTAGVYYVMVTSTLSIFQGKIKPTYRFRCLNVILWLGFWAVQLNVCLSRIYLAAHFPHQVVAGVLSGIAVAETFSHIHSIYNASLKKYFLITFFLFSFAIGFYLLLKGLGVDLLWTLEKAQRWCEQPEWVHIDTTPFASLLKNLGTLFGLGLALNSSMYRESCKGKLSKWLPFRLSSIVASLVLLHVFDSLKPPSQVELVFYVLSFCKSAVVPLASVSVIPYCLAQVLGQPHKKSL
How it was run: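 Compound was preincubated 10 min with glucose-6-phosphatase in 1.0 mL of 0.3 M citrate (pH 6.0), 28 mM EDTA, 14 mM NaF and 200 mM glucose-6-phosphate. The mixture was incubated 30 min at 37 °C and stopped with 10% TCA. Released Pi in the supernatant was measured by Taussky–Shorr; activity is µmol Pi/min/mg protein.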

Glycogen phosphorylase [3] = test: Inhibition of glycogen phosphorylase at 100 uM
[4] = target: T3, Tyrosine-protein phosphatase non-receptor type 1 (Homo sapiens, UniProt P18031); test: Inhibition of PTP1B; how it was run: as §1
T3 sequence (P18031 whole entry): T1 sequence (whole entry)

Rattus norvegicus [5] = test: Toxicity in Sprague-Dawley rat up to 250 mg/kg, po; type: organism-based; parameters: dose 250 mg/kg, route oral; settings: in vivo
Rattus norvegicus [6] = test: Antihyperglycemic activity in Sprague-Dawley rat assessed as inhibition of streptozotocin-induced increase in blood glucose level at 100 mg/kg, po after 24 hrs; type: functional; parameters: scale not given: the % may be the effect or the level left
How it was run: (§2)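 Overnight-fasted male Sprague–Dawley rats were made diabetic with streptozotocin 60 mg/kg ip in 100 mM citrate (pH 4.5). Rats with glucose >10 mM at 48 h and a baseline of 140–270 mg/dL were used, 5 per group. Test suspension or 1% gum acacia vehicle was given orally, then sucrose 2.5 g/kg orally 30 min later. Glucose was read at 30–1440 min; % activity is from AUC versus vehicle (Dunnett test).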

Rattus norvegicus [7] = test: Antihyperglycemic activity in Sprague-Dawley rat assessed as inhibition of streptozotocin-induced increase in blood glucose level at 100 mg/kg, po after 5 hrs; type: functional; parameters: scale not given: the % may be the effect or the level left; how it was run: as §2
[8] = target: Maltase-glucoamylase (Homo sapiens) (UniProt O43451); test: Inhibition of alpha-glucosidase at 100 uM
Chain of Maltase-glucoamylase (Homo sapiens) (O43451 whole entry, looked up): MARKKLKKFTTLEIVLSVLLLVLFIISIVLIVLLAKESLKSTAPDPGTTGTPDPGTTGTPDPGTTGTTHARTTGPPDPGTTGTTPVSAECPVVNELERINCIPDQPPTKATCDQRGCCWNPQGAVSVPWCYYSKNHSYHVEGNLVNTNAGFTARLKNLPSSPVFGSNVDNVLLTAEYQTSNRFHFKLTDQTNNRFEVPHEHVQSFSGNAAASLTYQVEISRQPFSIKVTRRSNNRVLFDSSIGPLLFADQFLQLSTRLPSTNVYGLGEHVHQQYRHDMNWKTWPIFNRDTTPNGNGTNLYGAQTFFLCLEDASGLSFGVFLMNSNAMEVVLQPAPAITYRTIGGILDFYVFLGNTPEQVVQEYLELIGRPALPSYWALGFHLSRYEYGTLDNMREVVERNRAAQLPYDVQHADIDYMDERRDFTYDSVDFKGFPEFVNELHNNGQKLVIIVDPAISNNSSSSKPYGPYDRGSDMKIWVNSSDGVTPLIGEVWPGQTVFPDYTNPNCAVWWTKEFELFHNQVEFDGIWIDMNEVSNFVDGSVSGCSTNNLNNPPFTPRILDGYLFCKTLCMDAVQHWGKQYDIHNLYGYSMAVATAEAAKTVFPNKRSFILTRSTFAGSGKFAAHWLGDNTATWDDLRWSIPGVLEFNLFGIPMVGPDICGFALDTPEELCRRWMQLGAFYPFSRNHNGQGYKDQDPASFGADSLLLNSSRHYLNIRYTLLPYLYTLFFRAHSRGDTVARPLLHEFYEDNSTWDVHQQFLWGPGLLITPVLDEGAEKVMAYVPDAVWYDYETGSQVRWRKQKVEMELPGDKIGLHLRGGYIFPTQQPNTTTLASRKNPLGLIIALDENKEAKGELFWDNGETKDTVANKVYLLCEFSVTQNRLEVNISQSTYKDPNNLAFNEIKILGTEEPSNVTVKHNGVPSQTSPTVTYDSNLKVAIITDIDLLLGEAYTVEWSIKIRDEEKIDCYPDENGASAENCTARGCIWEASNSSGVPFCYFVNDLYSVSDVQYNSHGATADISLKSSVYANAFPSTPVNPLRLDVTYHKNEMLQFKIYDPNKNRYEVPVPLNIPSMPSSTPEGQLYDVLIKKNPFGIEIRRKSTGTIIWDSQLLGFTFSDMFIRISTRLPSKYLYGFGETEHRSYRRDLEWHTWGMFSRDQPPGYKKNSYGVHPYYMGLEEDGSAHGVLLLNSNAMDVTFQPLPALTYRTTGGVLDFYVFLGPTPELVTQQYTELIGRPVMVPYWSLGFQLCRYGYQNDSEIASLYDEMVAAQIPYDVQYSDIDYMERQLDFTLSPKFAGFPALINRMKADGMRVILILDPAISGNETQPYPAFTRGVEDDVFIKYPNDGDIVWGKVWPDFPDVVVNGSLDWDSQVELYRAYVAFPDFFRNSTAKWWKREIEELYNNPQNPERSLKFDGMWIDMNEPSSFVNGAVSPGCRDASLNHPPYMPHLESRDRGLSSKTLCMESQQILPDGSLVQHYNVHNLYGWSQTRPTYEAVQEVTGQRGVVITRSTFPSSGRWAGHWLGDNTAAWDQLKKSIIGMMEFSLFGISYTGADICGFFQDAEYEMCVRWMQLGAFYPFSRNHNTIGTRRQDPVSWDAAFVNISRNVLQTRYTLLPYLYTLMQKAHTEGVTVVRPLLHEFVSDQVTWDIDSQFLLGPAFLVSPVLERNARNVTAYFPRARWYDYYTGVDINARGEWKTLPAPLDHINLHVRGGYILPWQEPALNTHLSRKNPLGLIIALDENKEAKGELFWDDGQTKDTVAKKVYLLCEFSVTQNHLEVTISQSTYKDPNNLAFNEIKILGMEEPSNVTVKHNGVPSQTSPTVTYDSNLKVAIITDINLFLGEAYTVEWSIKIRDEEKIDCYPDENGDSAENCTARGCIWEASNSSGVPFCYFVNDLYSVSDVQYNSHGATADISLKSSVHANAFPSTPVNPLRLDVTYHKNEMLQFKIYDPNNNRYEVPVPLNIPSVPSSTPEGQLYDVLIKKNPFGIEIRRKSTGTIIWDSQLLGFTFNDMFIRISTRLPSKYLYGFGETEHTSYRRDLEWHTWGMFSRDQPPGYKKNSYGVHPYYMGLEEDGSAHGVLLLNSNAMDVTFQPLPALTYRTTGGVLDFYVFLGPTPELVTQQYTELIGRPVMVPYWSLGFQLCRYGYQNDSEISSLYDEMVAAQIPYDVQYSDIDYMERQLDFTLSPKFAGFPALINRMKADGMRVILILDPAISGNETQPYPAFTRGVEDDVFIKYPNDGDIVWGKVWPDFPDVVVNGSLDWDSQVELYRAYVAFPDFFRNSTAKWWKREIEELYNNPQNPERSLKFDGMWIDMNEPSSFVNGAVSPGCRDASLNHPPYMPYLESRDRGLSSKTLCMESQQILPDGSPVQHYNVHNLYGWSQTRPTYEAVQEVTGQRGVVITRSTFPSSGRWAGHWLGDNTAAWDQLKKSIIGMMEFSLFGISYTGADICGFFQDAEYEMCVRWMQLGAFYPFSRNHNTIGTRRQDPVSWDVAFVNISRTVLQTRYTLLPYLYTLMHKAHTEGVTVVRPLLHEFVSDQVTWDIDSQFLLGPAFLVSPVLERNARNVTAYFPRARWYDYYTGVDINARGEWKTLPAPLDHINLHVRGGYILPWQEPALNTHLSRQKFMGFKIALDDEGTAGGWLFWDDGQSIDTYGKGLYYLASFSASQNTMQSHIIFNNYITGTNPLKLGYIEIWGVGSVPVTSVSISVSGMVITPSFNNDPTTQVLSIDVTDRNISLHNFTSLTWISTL
How it was run: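 Purified α-glucosidase (0.1 mg/mL) was assayed in 67 mM sodium phosphate (pH 6.8) with 1.0 mg/mL glutathione, 1 mL. The reaction was started with 3.0 mg/mL pNPG and followed at 405 nm every 30 s for 3 min.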

Glycogen phosphorylase [9] = test: Inhibition of glycogen phosphorylase
[10] = Solubility in triple distilled water; type: physicochemical

Cc1c(-c2ccccc2)c(C#N)c(N)c(C#N)c1N1CCCCC1
inhibition [1]: 31.1%
inhibition [2]: 38.2%
inhibition (Glycogen phosphorylase [3]): 4.7%

CSc1c(C#N)c(N)c(C#N)c(Cc2ccccc2)c1-c1ccccc1
inhibition [2]: 24.5%
inhibition (Glycogen phosphorylase [3]): 11.6%

COc1ccc(-c2c(C#N)c(N)c(C#N)c(SC)c2-c2ccc(OC)cc2)cc1
IC50 [4]: 72 µM
Activity (Rattus norvegicus [5]): Non-toxic
inhibition [1]: 76.9%
inhibition [2]: 5.5%
inhibition (Glycogen phosphorylase [3]): 6.9%
Activity (Rattus norvegicus [6]): 17.6%
Activity (Rattus norvegicus [7]): 17.5%
inhibition [8]: 14.4%

COc1ccc(-c2c(C)c(N3CCCCC3)c(C#N)c(N)c2C#N)cc1
inhibition [1]: inactive
inhibition [2]: 33.3%
inhibition (Glycogen phosphorylase [3]): 15.7%

COc1ccc(-c2c(C)c(SC)c(C#N)c(N)c2C#N)cc1
inhibition [1]: 0%
inhibition [2]: 12.3%
inhibition (Glycogen phosphorylase [3]): 37.5%
inhibition [8]: 17.3%

COc1ccc(-c2c(C#N)c(N)c(C#N)c(SC)c2-c2ccc(F)cc2)cc1
inhibition [1]: 48.8%
inhibition [2]: 5.5%
inhibition (Glycogen phosphorylase [3]): inactive
Activity (Rattus norvegicus [6]): 25.2%
Activity (Rattus norvegicus [7]): 22.1%
inhibition [8]: 13.4%

Cc1c(-c2ccccc2)c(C#N)c(N)c(C#N)c1N1CCC(C)CC1
inhibition [1]: inactive
inhibition [2]: 10.9%
inhibition (Glycogen phosphorylase [3]): 2.3%

COc1ccc(-c2c(C)c(C#N)c(N)c(C#N)c2SC)c(OC)c1
inhibition [1]: 25.6%
inhibition [2]: 0.08%
inhibition (Glycogen phosphorylase [3]): 50%
inhibition [8]: 10.5%

CSc1c(C)c(-c2ccccc2)c(C#N)c(N)c1C#N
inhibition [1]: inactive
inhibition [2]: 0.96%
inhibition (Glycogen phosphorylase [3]): 45%
inhibition [8]: 6.7%

COc1ccc(-c2c(C#N)c(N)c(C#N)c(SC)c2-c2ccc(OC)c(OC)c2)cc1
inhibition [1]: 30.7%
inhibition [2]: 0.3%
inhibition (Glycogen phosphorylase [3]): 13.8%
inhibition [8]: 25.9%

CSc1c(C#N)c(N)c(C#N)c(C)c1-c1ccccc1F
inhibition [1]: 40.2%
inhibition [2]: 8.2%
inhibition (Glycogen phosphorylase [3]): 20%
inhibition [8]: inactive

CSc1c(C#N)c(N)c(C#N)c(C)c1-c1ccc(C(F)(F)F)cc1
inhibition [1]: 58.5%
inhibition [2]: 14.4%
inhibition (Glycogen phosphorylase [3]): 55%
inhibition [8]: 22.1%

CSc1c(C)c(-c2ccc(Cl)cc2)c(C#N)c(N)c1C#N
inhibition [1]: 7.3%
inhibition [2]: 19.3%
inhibition (Glycogen phosphorylase [3]): 12.5%
inhibition [8]: 6.7%

COc1ccc(-c2c(C)c(C#N)c(N)c(C#N)c2SC)cc1OC
inhibition [1]: 0%
inhibition [2]: 6.1%
inhibition (Glycogen phosphorylase [3]): 10%
inhibition [8]: 6.7%

COc1ccc(-c2c(C#N)c(N)c(C#N)c(SC)c2-c2ccccc2)cc1
IC50 [4]: 86 µM
Activity (Rattus norvegicus [5]): Non-toxic
inhibition [1]: 61.5%
inhibition [2]: 6.8%
inhibition (Glycogen phosphorylase [3]): 37.9%
Activity (Rattus norvegicus [6]): 36.9%
Activity (Rattus norvegicus [7]): 26.5%
inhibition [8]: 5.7%

CSc1c(C#N)c(N)c(C#N)c(C)c1-c1ccc(F)cc1
inhibition [1]: 3.6%
inhibition [2]: 41.8%
inhibition (Glycogen phosphorylase [3]): 5%
inhibition [8]: 17.3%

CN(C)C(=N)NC(=N)N [METFORMIN]
Activity (Rattus norvegicus [6]): 21.9%
Activity (Rattus norvegicus [7]): 20.9%

COc1ccc(-c2c(C#N)c(N)c(C#N)c(SC)c2-c2ccc(F)cc2)c(OC)c1
inhibition [1]: 28.2%
inhibition [2]: 1.9%
IC50 (Glycogen phosphorylase [9]): 79 µM
inhibition (Glycogen phosphorylase [3]): 74.3%
inhibition [8]: 11.5%

CSc1c(C#N)c(N)c(C#N)c(-c2ccccc2)c1-c1ccccc1
IC50 [4]: 58 µM
Activity (Rattus norvegicus [5]): Non-toxic
inhibition [1]: 81.6%
inhibition [2]: 7.4%
solubility [10]: 0.13 µg/mL (≈ 0.381 µM)
inhibition (Glycogen phosphorylase [3]): inactive
Activity (Rattus norvegicus [6]): 28.1%
Activity (Rattus norvegicus [7]): 24.1%
inhibition [8]: 10.5%

Reference: ChEMBL document CHEMBL1153999, “5,6-Diarylanthranilo-1,3-dinitriles as a new class of antihyperglycemic agents” (Bioorg Med Chem Lett, 2009)
